What was measured:
Format in all cases: functional
MDA-MB-231 = test: Growth inhibition of human MDA-MB-231 cells after 48 hrs; settings: MDA-MB-231, 48 h
Method in brief: (§1)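 NCI ~60-line screen. Cells were grown in RPMI 1640 with 5% FBS and 2 mM L-glutamine and plated at 5000–40000 cells/well. After a 24 h preincubation, five drug concentrations from DMSO stocks were added for 48 h at 37 °C. Cells were TCA-fixed, stained with SRB and read at 515 nm. GI50 was taken from time-zero and control absorbances and reported as pGI50.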

SN12C = test: Growth inhibition of human SN12C cells after 48 hrs
Method in brief: (§2)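 NCI 60-line screen: cells in RPMI 1640 with 5% FBS and 2 mM L-glutamine, plated at 5000–40000 cells/well, grown 24 h (37 °C, 5% CO₂), then exposed to five 10-fold or ½-log dilutions (DMSO stock) for 48 h. Fixed with TCA (final 10% for adherent cells, 16% for suspension cells), then SRB stained with absorbance at 515 nm. GI50 from percentage growth relative to time-zero and control wells.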

DU-145 = test: Growth inhibition of human DU145 cells after 48 hrs; settings: DU-145, 48 h; method in brief: as §1
HCC 2998 = test: Growth inhibition of human HCC2998 cells after 48 hrs; settings: HCC 2998, 48 h; method in brief: as §1
RXF 393 = test: Growth inhibition of human RXF393 cells after 48 hrs; settings: RXF 393, 48 h; method in brief: as §1
SK-MEL-5 = test: Growth inhibition of human SK-MEL5 cells after 48 hrs; settings: SK-MEL-5, 48 h; method in brief: as §1
SK-MEL-2 = test: Growth inhibition of human SK-MEL2 cells after 48 hrs; settings: SK-MEL-2, 48 h; method in brief: as §1
COLO 205 = test: Growth inhibition of human COLO205 cells after 48 hrs; settings: COLO 205, 48 h; method in brief: as §1
SK-OV-3 = test: Growth inhibition of human SKOV3 cells after 48 hrs; settings: SK-OV-3, 48 h; method in brief: as §2
BT-549 = test: Growth inhibition of human BT549 cells after 48 hrs; settings: BT-549, 48 h; method in brief: as §1
HOP-62 = test: Growth inhibition of human HOP62 cells after 48 hrs; settings: HOP-62, 48 h; method in brief: as §1
Malme-3M = test: Growth inhibition of human MALME3M cells after 48 hrs; method in brief: as §1
OVCAR-8 = test: Growth inhibition of human OVCAR8 cells after 48 hrs; settings: OVCAR-8, 48 h; method in brief: as §1
HCT-15 = test: Growth inhibition of human HCT15 cells after 48 hrs; settings: HCT-15, 48 h; method in brief: as §1
SW-620 = test: Growth inhibition of human SW620 cells after 48 hrs; settings: SW-620, 48 h; method in brief: as §2
SR = test: Growth inhibition of human SR cells after 48 hrs; method in brief: as §2
SF-539 = test: Growth inhibition of human SF539 cells after 48 hrs; settings: SF-539, 48 h; method in brief: as §1
SF-268 = test: Growth inhibition of human SF268 cells after 48 hrs; settings: SF-268, 48 h; method in brief: as §1
PC-3 = test: Growth inhibition of human PC3 cells after 48 hrs; settings: PC-3, 48 h; method in brief: as §1
UACC-62 = test: Growth inhibition of human UACC62 cells after 48 hrs; settings: UACC-62, 48 h; method in brief: as §2
RPMI-8226 = test: Growth inhibition of human RPMI8226 cells after 48 hrs; settings: RPMI-8226, 48 h; method in brief: as §1
NCI/ADR-RES = test: Growth inhibition of human NCI/ADR-RES cells after 48 hrs; method in brief: as §1

## Cn1c2ccccc2c2c(=O)n(CCCC(=O)NCC(=O)N(C(=O)NC3CCCCC3)C3CCCCC3)c3c(-c4ccccc4)nnn3c21
MDA-MB-231
  GI50: 12.3 µM
  LC50 (concentration killing 50% of cells): > 100 µM
MDA-MB-231; read-out: pTGI (converted)
  TGI: 38 µM
SN12C
  GI50: 19.5 µM
  LC50: > 100 µM
SN12C; read-out: pTGI (converted)
  TGI: 50.1 µM
DU-145
  GI50: 18.6 µM
  LC50: > 100 µM
DU-145; read-out: pTGI (converted)
  TGI: > 100 µM
HCC 2998
  GI50: 10.2 µM
  LC50: 70.8 µM
HCC 2998; read-out: pTGI (converted)
  TGI: 26.9 µM
RXF 393
  GI50: 11 µM
  LC50: > 100 µM
RXF 393; read-out: pTGI (converted)
  TGI: 37.2 µM
SK-MEL-5
  GI50: 6.03 µM
  LC50: > 100 µM
SK-MEL-5; read-out: pTGI (converted)
  TGI: 31.6 µM
SK-MEL-2
  GI50: 33.1 µM
  LC50: > 100 µM
SK-MEL-2; read-out: pTGI (converted)
  TGI: > 100 µM
COLO 205
  GI50: 2.82 µM
  LC50: > 100 µM
COLO 205; read-out: pTGI (converted)
  TGI: > 100 µM
SK-OV-3
  LC50: 33.9 µM
SK-OV-3; read-out: pTGI (converted)
  TGI: 18.6 µM
BT-549
  GI50: 26.9 µM
HOP-62
  GI50: 15.1 µM
  LC50: 87.1 µM
HOP-62; read-out: pTGI (converted)
  TGI: 36.3 µM
Malme-3M
  GI50: 46.8 µM
  LC50: > 100 µM
Malme-3M; read-out: pTGI (converted)
  TGI: > 100 µM
OVCAR-8
  LC50: > 100 µM
HCT-15
  GI50: 10.7 µM
  LC50: > 100 µM
HCT-15; read-out: pTGI
  TGI: > 100 µM
SW-620
  GI50: 3.8 µM
  LC50 (lethal concentration, 50% cell kill): > 100 µM
SW-620; read-out: pTGI (converted)
  TGI: > 100 µM
SR
  GI50: 3.02 µM
  LC50: 8.51 µM
SR; read-out: pTGI (converted)
  TGI: 5.13 µM
SF-539
  LC50 (concentration killing 50% of cells): > 100 µM
SF-539; read-out: pTGI (converted)
  TGI: 57.5 µM
SF-268
  GI50: 15.1 µM
SF-268; read-out: Log LC50 (the source's name) (converted)
  CC50: > 100 µM
SF-268; read-out: pTGI (converted)
  TGI: > 100 µM
PC-3
  GI50: 22.9 µM
  LC50: > 100 µM
PC-3; read-out: pTGI (converted)
  TGI: > 100 µM
UACC-62
  GI50: 25.7 µM
  LC50: > 100 µM
UACC-62; read-out: pTGI (converted)
  TGI: > 100 µM
RPMI-8226
  GI50: 4.27 µM
  LC50: 97.7 µM
RPMI-8226; read-out: pTGI (converted)
  TGI: 21.4 µM
NCI/ADR-RES
  GI50: 15.5 µM
  LC50 (concentration killing 50% of cells): 72.4 µM
NCI/ADR-RES; read-out: pTGI (converted)
  TGI: 33.9 µM
